Assay results as given in PMC10712300 (Protein and peptide letters, 2021).
Ends that are not written are not given here.

What was measured:
[1] = test system: RIN-m cells; assay: Cell morphology imaging; type: cell-based; details: for RIN-m cell morphology, peptide alone: 12.8 μM IAPP alone (absence of hIAPP for animal variants); for RIN-m cell morphology, hIAPP mixed with animal IAPP: 12.8 μM hIAPP + animal IAPP, 1:1 ratio
[2] = test system: RIN-m cells; assay: LDH cytotoxicity assay; type: cell-based; details: 48 h at 37°C; for LDH release / plasma membrane damage, peptide alone: 12.8 μM IAPP alone; for LDH cytotoxicity of hIAPP mixed with animal IAPP: 12.8 μM hIAPP + 12.8 μM animal IAPP (1:1)
Method in brief: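 RIN-m cells were plated overnight and refed with RPMI-1640 + 10% FBS. HFIP-dried IAPPs were resuspended in the same medium by scraping and 30 s vortexing. Each IAPP was added at 12.8 μM, or hIAPP + animal IAPP 1:1, for 48 h at 37°C, 5% CO2. Spontaneous (water) and maximum (lysis buffer) release wells ran 45 min. Supernatant reaction: 30 min RT dark, then stop. A450/A620; % cytotoxicity by kit equation.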

[3] = cited from earlier work
[4] = test system: hIAPP aggregation / fibril formation; details: cited from earlier work
[5] = patients with type 1 diabetes taking hIAPP mimetic supplements; cited from earlier work
[6] = AFM / amyloid fibril formation of an IAPP peptide by itself; type: physicochemical; details: 37 μM hIAPP alone, 20 mM tris pH 7.40, 37°C, 40 min shaking, deposited onto mica
Method in brief: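 HFIP stocks of peptide (0.125 mg/mL) were sonicated 10 min and held at −80°C. HFIP was removed under vacuum and peptide dissolved in 20 mM Tris pH 7.40. hIAPP was held at 37 μM, alone or with animal IAPP at 37 μM (1:1). Incubation: 37°C, 200 rpm, 40 min. Samples were spotted on fresh mica for 5 min, water-washed, dried, and imaged by AC-mode AFM without flattening.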

| Substance | RIN-m cell morphology, peptide alone [1] | RIN-m cell morphology, hIAPP mixed with animal IAPP [1] | LDH release / plasma membrane damage, peptide alone [2] | LDH cytotoxicity of hIAPP mixed with animal IAPP [2] | independent aggregation, fibril formation and toxicity to living cells [3] | inhibition of hIAPP aggregation (literature) [4] | average weight loss [5] | fibril formation of the peptide alone (AFM) [6] |
| --- | --- | --- | --- | --- | --- | --- | --- | --- |
| cat IAPP: synthetic naturally occurring cat variant of IAPP (KCNTATCATQRLANFLIRSSNNLGAILSPTNVGSNTY; ends and bridges not checked; cysteine pairing not given here; UniProt P12967 34-70, looked up) | some rounding of cells and detaching from the plate | cells looking better than cells incubated with hIAPP alone | some damage to the plasma membrane of the cells, but much less compared to hIAPP | decreased the toxicity of hIAPP and reduced the amount of damage to the plasma membrane | – | – | – | – |
| rat IAPP: synthetic naturally occurring rat variant of IAPP, non-amyloidogenic | did not cause significant changes to RIN-m morphology | many cells with a round shape and detached from the plate | very little effect on the cellular plasma membrane | increased the amount of cytotoxicity in the cell | does not independently aggregate, form fibrils, or show toxicity to living cells | modest inhibitors of hIAPP aggregation | – | – |
| pramlintide | – | – | – | – | – | – | about 2 kg | – |
| Human Islet Amyloid Polypeptide (KCNTATCATQRLANFLVHSSNNFGAILSSTNVGSNTY; Islet amyloid polypeptide; UniProt P10997 34-70, looked up) [hIAPP, reference compound] | changes in cellular shape, formation of granular nuclear structures, and detachment of numerous cells from the plate surface | – | increased the release of LDH into the media | – | – | – | – | forms high-density plaques of fibrils |
